Measurements reported in ChEMBL document CHEMBL1153456, “Synthesis and opioid receptor activity of indolopropellanes” (Bioorg Med Chem Lett, 2009).

Experiments:
[1] = target: T1, Kappa-type opioid receptor (Homo sapiens, UniProt P41145); assay: Displacement of [3H]U50488 from human kappa opioid receptor expressed in CHO cells; format: cell-based
Summary of the method: (§1)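 Binding was run on CHO membranes at 0.5 mg protein per sample, incubated at 25 °C in 50 mM Tris–HCl pH 7.5 with the receptor-specific radioligand and 12 compound concentrations. Naloxone defined nonspecific binding. Values are means ± SEM from three experiments, each run in triplicate.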

Mu-type opioid receptor [2] = target: T2, Mu-type opioid receptor (Homo sapiens, UniProt P35372); assay: Displacement of [3H]DAMGO from human mu opioid receptor expressed in CHO cells; format: cell-based; summary of the method: as §1
T2 sequence (P35372 whole entry): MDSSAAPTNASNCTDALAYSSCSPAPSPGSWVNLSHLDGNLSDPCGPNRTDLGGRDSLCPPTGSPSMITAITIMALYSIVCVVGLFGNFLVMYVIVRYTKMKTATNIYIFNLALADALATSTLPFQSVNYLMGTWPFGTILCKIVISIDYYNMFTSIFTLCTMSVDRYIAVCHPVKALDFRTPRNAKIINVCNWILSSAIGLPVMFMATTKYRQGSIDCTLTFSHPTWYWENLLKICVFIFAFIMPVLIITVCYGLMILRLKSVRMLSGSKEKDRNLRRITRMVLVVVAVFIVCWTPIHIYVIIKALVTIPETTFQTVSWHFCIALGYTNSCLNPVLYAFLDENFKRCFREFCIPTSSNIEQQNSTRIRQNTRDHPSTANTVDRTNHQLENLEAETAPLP

[3] = target: T3, Delta-type opioid receptor (Homo sapiens, UniProt P41143); assay: Displacement of [3H]naltrindole from human delta opioid receptor expressed in CHO cells; format: cell-based; summary of the method: as §1
T3 sequence (P41143 whole entry): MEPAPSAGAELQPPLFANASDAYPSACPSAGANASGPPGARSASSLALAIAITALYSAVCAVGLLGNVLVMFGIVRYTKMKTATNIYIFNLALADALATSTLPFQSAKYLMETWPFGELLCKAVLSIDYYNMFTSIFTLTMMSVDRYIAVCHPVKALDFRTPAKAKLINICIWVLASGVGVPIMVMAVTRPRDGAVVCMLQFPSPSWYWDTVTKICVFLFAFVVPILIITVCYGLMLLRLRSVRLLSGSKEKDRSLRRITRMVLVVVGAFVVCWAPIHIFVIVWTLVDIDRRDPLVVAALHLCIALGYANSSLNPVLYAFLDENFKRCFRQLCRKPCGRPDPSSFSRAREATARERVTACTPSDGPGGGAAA

[4] = target: Delta-type opioid receptor (Rattus norvegicus, UniProt P33533); assay: Displacement of [3H]p-Cl-DPDPE from rat delta opioid receptor expressed in rat C6 cells
Sequence of Delta-type opioid receptor (Rattus norvegicus, UniProt P33533) (P33533 whole entry): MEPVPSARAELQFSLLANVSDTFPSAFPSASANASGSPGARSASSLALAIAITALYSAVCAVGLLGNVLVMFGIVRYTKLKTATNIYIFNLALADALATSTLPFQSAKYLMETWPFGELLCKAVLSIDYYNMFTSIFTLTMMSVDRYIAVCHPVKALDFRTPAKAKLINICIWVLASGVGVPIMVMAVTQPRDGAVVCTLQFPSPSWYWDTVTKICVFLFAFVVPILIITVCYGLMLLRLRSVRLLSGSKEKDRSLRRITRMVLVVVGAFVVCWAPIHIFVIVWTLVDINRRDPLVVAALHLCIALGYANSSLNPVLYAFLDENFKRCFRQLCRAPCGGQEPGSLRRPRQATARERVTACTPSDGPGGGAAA

Mu-type opioid receptor [5] = target: T2, Mu-type opioid receptor; assay: Agonist activity at human mu opioid receptor expressed in CHO cells assessed as stimulation of [35S]GTPgammaS binding by scintillation counting; format: functional, cell-based
Summary of the method: (§2)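 CHO cell membranes expressing the opioid receptor were incubated with varying concentrations of compound in the presence of 0.8 nM [35S]GTPγS. EC50 and Emax were derived from the concentration–response data. Values are means from three experiments, each run in triplicate.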

[6] = target: T3, Delta-type opioid receptor; assay: Agonist activity at human delta opioid receptor expressed in CHO cells assessed as stimulation of [35S]GTPgammaS binding by scintillation counting; format: functional, cell-based; summary of the method: as §2
[7] = target: T1, Kappa-type opioid receptor; assay: Agonist activity at human kappa opioid receptor expressed in CHO cells assessed as stimulation of [35S]GTPgammaS binding by scintillation counting; format: functional, cell-based; summary of the method: as §2

T1 sequence (P41145 whole entry): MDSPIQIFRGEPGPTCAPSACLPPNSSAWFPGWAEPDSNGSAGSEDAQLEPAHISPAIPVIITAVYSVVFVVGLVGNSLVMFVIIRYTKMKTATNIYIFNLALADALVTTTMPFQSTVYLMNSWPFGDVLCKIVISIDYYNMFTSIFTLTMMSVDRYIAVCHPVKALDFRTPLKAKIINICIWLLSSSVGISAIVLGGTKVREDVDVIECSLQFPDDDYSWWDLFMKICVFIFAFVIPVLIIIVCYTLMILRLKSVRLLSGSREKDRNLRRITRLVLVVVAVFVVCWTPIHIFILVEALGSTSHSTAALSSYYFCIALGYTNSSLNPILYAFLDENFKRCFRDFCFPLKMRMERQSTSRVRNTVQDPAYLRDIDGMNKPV

SMILES	Ki [1] [nM]	Ki (Mu-type opioid receptor [2]) [nM]	Ki [3] [nM]	Ki [4] [nM]	EC50 (Mu-type opioid receptor [5]) [nM]	Emax (Mu-type opioid receptor [5]) [%]	EC50 [6] [nM]	Emax [6] [%]	EC50 [7] [nM]	Emax [7] [%]
COc1ccc2c(c1)[C@]13CCN(CC4CC4)C[C@@]1(C2)Cc1c([nH]c2ccccc12)C3	2550	1420	6650							
Oc1ccc2c3c1O[C@H]1c4[nH]c5ccccc5c4C[C@@]4(O)[C@@H](C2)N(CC2CC2)CC[C@]314 [NALTRINDOLE]				0.2						
COc1ccc2c(c1)[C@]13CCN(C)C[C@@]1(C2)Cc1c([nH]c2ccccc12)C3	5120	1820	765							
COc1ccc2c(c1O)[C@]13CCN(C)[C@H](C2)[C@]1(O)Cc1c([nH]c2ccccc12)C3	3160	1850	21.8							
Oc1ccc2c(c1)[C@]13CCN(CC4CC4)C[C@@]1(C2)Cc1c([nH]c2ccccc12)C3	704	523	2550		33	88.6	10	91.4	67.1	79.9
COc1c(O)ccc2c1[C@]13CCN(C)[C@H](C2)[C@]1(O)Cc1c([nH]c2ccccc12)C3		474	4.5							
COc1ccc2c(c1)[C@]13CCN(C)C[C@@]1(C2)Cc1c(n(C)c2ccccc12)C3	3810	713	> 10000							
CN1CC[C@]23Cc4[nH]c5ccccc5c4C[C@]2(Cc2ccc(O)cc23)C1	1190	104	1120							
Cn1c2c(c3ccccc31)C[C@@]13Cc4ccc(O)cc4[C@@]1(CCN(CC1CC1)C3)C2	1520	469	1790							
CN1CC[C@]23Cc4c(c5ccccc5n4C)C[C@]2(Cc2ccc(O)cc23)C1	1120	40.2	268		174	95.7	65	77.3	62.1	76.2
